In ChEMBL document CHEMBL1125433, “Exploration of N-phosphonoalkyl-, N-phosphonoalkenyl-, and N-(phosphonoalkyl)phenyl-spaced alpha-amino acids as competitive N-methyl-D-aspartic acid antagonists” (J Med Chem, 1992) one finds IC50 and inhibition data, which are given here for 29 compounds.

The target in assay [1] is Glutamate NMDA receptor. Kind of assay: Inhibitory activity evaluated by its ability to displace [3H]CPP from N-methyl-D-aspartate glutamate receptor in rat cortical membranes at 10E-5 concentration of the compound. It counts as cell membranes. An outline of the steps: (§1)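 Rat forebrain crude synaptic membranes were pretreated with Triton X-100 and washed in 50 mM Tris-HCl pH 7.6. Membranes (200-400 µg protein/mL) were incubated with 10 nM [3H]CPP and test agent for 15 min at 23 °C, in triplicate. Pellets were collected by centrifugation and counted. Percent inhibition = (T−S)/T×100, where T and S are specific binding without and with test agent.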

A further assay is filed under the species Rattus norvegicus. As to the kind of experiment: In vitro antagonist activity by its ability to inhibit glutamate-induced accumulation of [45Ca2+]- in cultured rat cortical neurons. The class given is functional. An outline of the steps: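 Cortical neurons came from E18 Sprague-Dawley rat fetuses and were used 14-16 days after plating. Cells were held in Mg-free HBSS with 1.4 mM CaCl2, pH 7.4, at 37 °C and 5% CO2. They were exposed for 30 min to 100 µM L-glutamate (final) plus 45Ca2+ (2 µCi/mL) with test agent, then washed with saline, lysed in water and beta-counted. Baseline uptake without glutamate was subtracted. IC50 came from at least four half-log concentrations, with at least six replicates each.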

In assay [2] the target is T1, Glutamate NMDA receptor (Rattus norvegicus) (UniProt P35439+Q00959+Q00960+Q00961+Q62645+Q8VHN2+Q9R1M7). Kind of assay: Displacement of [3H]CPP from N-methyl-D-aspartate glutamate receptor of rat cortical membranes. The class given is cell membranes. Also noted: concentration or dose not given beside the values. The settings on record: Membrane, concentration not given here. The method in brief:
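Membranes were crude synaptic membranes from whole brain, minus cerebellum and brainstem, of male Long-Evans rats. They were treated with 0.01% Triton X-100 (37 °C, 30 min) and washed in 50 mM Tris-HCl pH 7.6. Membranes (200-400 µg protein/mL) were incubated with 10 nM [3H]CPP for 15 min at 23 °C, in triplicate. Bound ligand was separated by centrifugation and counted by scintillation. IC50 was fitted by nonlinear least squares from four or more concentrations.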

Assay [3] has as its target T1, Glutamate NMDA receptor (Rattus norvegicus). As to the kind of experiment: Inhibitory activity evaluated by its ability to displace [3H]CPP from NMDA receptor in rat cortical membranes at 10E-4 concentration of the compound. It counts as cell membranes. An outline of the steps:
as §1

Assay [4] has as its target Glutamate NMDA receptor. As to the kind of experiment: Inhibitory activity evaluated by its ability to displace [3H]CPP from rat cortical membrane receptor at 10E-5 concentration of the compound. An outline of the steps: (§2)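 Crude synaptic membranes from whole brain minus cerebellum and brainstem of male Long-Evans rats, treated with 0.01% Triton X-100 at 37 °C for 30 min and washed. Membranes (200-400 µg protein/mL) were incubated with 10 nM [3H]CPP in 50 mM Tris-HCl pH 7.6 for 15 min at 23 °C in triplicate. Bound ligand was separated by centrifugation and counted by liquid scintillation. Inhibition of specific binding was calculated as ((T−S)/T)×100.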

Assay [5] has as its target Glutamate NMDA receptor. As to the kind of experiment: Inhibitory activity evaluated by its ability to displace [3H]CPP from rat cortical membrane N-methyl-D-aspartate glutamate receptor at 10E-5 concentration of the compound. An outline of the steps:
as §2

Assay [6] deals with Glutamate NMDA receptor. As to the kind of experiment: Inhibitory activity evaluated by its ability to displace [3H]CPP from N-methyl-D-aspartate glutamate receptor in rat cortical membranes at 10E-4 concentration of the compound. It counts as cell membranes. The method in brief:
as §1

One may read the IC50 as the concentration that inhibits the measured activity by half. For the compound `N/C(=N\CC(=O)O)c1cccc(CP(=O)(O)O)c1`, the IC50 stood at 18 µM at Glutamate NMDA receptor [1] and 137 µM in the assay listed under Rattus norvegicus.
One may read the inhibition as the change of the read-out against control, counted positive when it falls. `O=C(O)CNCCSCP(=O)(O)O` came in with an inhibition in assay [2] of 60%.
In the case of `O=C(O)CNCc1ccccc1CP(=O)(O)O`, the inhibition in assay [3] worked out at 21%.
`O=C(O)CNCCCP(=O)(O)O` gave an inhibition in assay [2] of 3%.
In turn, `O=C(O)CNc1cccc(CCP(=O)(O)O)c1` gave an inhibition in assay [2] of 0%.
On to `O=C(O)CNCc1ccc(CP(=O)(O)O)cc1`, for which the results for the IC50 on Glutamate NMDA receptor [4] and in the assay filed under Rattus norvegicus were 2.3 µM and 59 µM, respectively.
In turn, `NC(CCCCCP(=O)(O)O)C(=O)O` (stereo unspecified) [AP-7] gave a 50% inhibitory concentration (IC50) in the assay filed under Rattus norvegicus of 30 µM.
In the case of `O=C(O)CNCCP(=O)(O)O`, the inhibition in assay [2] came to 14%.
For `O=C(O)CNCc1cccc(P(=O)(O)O)c1`, in assay [3], the inhibition was 21%.
In the case of `O=C(O)C1CN(CP(=O)(O)O)CCN1` (stereo unspecified), the 50% inhibitory concentration (IC50) on Glutamate NMDA receptor [4] is 0.065 µM; in the assay listed under Rattus norvegicus, 5.2 µM.
On to `O=C(O)CNCC[S+]([O-])CP(=O)(O)O` (stereo unspecified), for which the inhibition in assay [2] amounted to 4%.
`O=C(O)CNc1cccc(CCCP(=O)(O)O)c1` registered an inhibition in assay [2] of 5%.
On the same count and under the same terms, the result for `O=C(O)CNc1ccccc1CP(=O)(O)O` reads 48%.
Turning to `NC(CCCP(=O)(O)O)C(=O)O` (stereo unspecified), in the assay filed under Rattus norvegicus, the half-inhibitory concentration (IC50) was 6.1 µM.
For the compound `O=C(O)CNCc1cccc(CP(=O)(O)O)c1`, the figures for the IC50 on Glutamate NMDA receptor [4] and in the assay listed under Rattus norvegicus were 2.4 µM and 40 µM, respectively.
`O=C(O)CNc1ccccc1P(=O)(O)O`: the inhibition in assay [2] was 27%.
Same read-out and setting: the result for `CC(NCc1cccc(CP(=O)(O)O)c1)C(=O)O` (stereo unspecified) reads 31%.
At Glutamate NMDA receptor [5], `CC(NC/C=C\CP(=O)(O)O)C(=O)O` (stereo unspecified) yielded an IC50 of 42.4 µM.
For `O=C(O)CNCC/C=C\P(=O)(O)O`, the IC50 on Glutamate NMDA receptor [5] is 2.25 µM; in the assay listed under Rattus norvegicus, 36 µM.
`O=C(O)CNc1ccccc1C(=O)O` came in with a half-inhibitory concentration (IC50) in the assay listed under Rattus norvegicus greater than 250 µM.
`CC(NCc1ccccc1CP(=O)(O)O)C(=O)O` (stereo unspecified) returned an inhibition in assay [2] of 4%.
In assay [2], `CC(C)C(NCc1cccc(CP(=O)(O)O)c1)C(=O)O` (stereo unspecified) had an inhibition of 0%.
For `O=C(O)CNC/C=C/CP(=O)(O)O`, the figures for the IC50 on Glutamate NMDA receptor [4] and in the assay filed under Rattus norvegicus were 1 µM and 16.7 µM, respectively.
Consider `O=C(O)CNCCc1cccc(CP(=O)(O)O)c1`, for which the IC50 on Glutamate NMDA receptor [6] was 13.7 µM; in the assay listed under Rattus norvegicus, 144 µM.
Turning to `O=C(O)C1CN(CCCP(=O)(O)O)CCN1` (stereo unspecified), in the assay filed under Rattus norvegicus, the IC50 came out at 2.4 µM.
In turn, `O=C(O)CNCCCCP(=O)(O)O` registered an inhibition in assay [2] of 17%.
Regarding `O=C(O)CNc1ccccc1CCP(=O)(O)O`, the inhibition in assay [3] was 0%.
For the compound `O=C(O)CNc1cccc(/C=C/CP(=O)(O)O)c1`, the inhibition in assay [2] is 13%.
Same read-out and setting: the result for `O=C(O)CNc1ccccc1/C=C/P(=O)(O)O` reads 9%.
